# Experimental data as given in ChEMBL document CHEMBL1155254, “Diketoacid-genre HIV-1 integrase inhibitors containing enantiomeric arylamide functionality” (Bioorg Med Chem, 2009).
# Key:
# [1] = target: T1, Human immunodeficiency virus type 1 integrase (Human immunodeficiency virus 1, UniProt Q7ZJM1); test: Inhibition of HIV1 integrase strand transfer activity expressed in Escherichia coli by PAGE
# Summary of the method: (§1)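 Recombinant IN expressed in E. coli and purified with 10% glycerol in all buffers. 10 μL reactions held 400 nM IN, 20 nM 5'-end [³²P]-labeled oligonucleotide substrate and inhibitor at various concentrations, with 10% DMSO controls. Buffer was 50 mM MOPS pH 7.2 with 7.5 mM MgCl₂ (final), 30 min at 37 °C. Stopped with EDTA/formamide loading dye.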
# [2] = target: T1, Human immunodeficiency virus type 1 integrase; test: Inhibition of HIV1 integrase 3'-processing activity expressed in Escherichia coli by PAGE; summary of the method: as §1
# T1 sequence (Q7ZJM1 whole entry): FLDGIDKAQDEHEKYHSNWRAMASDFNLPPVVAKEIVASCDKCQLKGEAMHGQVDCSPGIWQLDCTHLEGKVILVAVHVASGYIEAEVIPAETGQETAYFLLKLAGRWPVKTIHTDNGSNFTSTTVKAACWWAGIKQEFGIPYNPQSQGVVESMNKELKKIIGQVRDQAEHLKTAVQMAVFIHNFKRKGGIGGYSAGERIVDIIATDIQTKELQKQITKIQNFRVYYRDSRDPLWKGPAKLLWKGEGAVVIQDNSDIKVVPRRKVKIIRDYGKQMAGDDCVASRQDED
IC50 [1] [µM],IC50 [2] [µM],SMILES
0.39,,O=C1c2ccc(O)c(O)c2C(=O)N1Cc1ccccc1
121,> 333,C[C@H](C1CCCc2ccccc21)N1Cc2ccc(O)c(O)c2C1=O (stereo partly specified)
1.8,128,O=C1c2ccc(O)c(O)c2C(=O)N1[C@H]1CCc2ccccc21
4,> 111,C[C@@H](c1cccc2ccccc12)N1Cc2ccc(O)c(O)c2C1=O
6.8,157,O=C1c2ccc(O)c(O)c2C(=O)N1CCc1ccccc1
99,> 333,C[C@H](C1CCc2ccccc21)N1Cc2ccc(O)c(O)c2C1=O (stereo partly specified)
100,> 333,C[C@H](c1ccccc1)N1Cc2ccc(O)c(O)c2C1=O
0.8,24,O=C1c2c(ccc(O)c2O)CN1Cc1ccc2ccccc2c1
45,> 333,C[C@@H](c1ccccc1)N1Cc2ccc(O)c(O)c2C1=O
4,37,O=C1c2ccc(O)c(O)c2C(=O)N1C1Cc2ccccc2C1
10,111,O=C1c2ccc(O)c(O)c2C(=O)N1[C@H]1CCCc2ccccc21
4.6,> 111,C[C@@H](c1ccc2ccccc2c1)N1Cc2ccc(O)c(O)c2C1=O
0.72,150,O=C1c2ccc(O)c(O)c2C(=O)N1Cc1cccc2ccccc12
0.96,18,O=C1c2ccc(O)c(O)c2C(=O)N1Cc1ccc2ccccc2c1
48.3,> 111,C[C@H](c1cccc2ccccc12)N1Cc2ccc(O)c(O)c2C1=O
81,> 333,O=C1c2ccc(O)c(O)c2C(=O)N1[C@@H]1CCCc2ccccc21
24,> 111,C[C@H](c1ccc2ccccc2c1)N1Cc2ccc(O)c(O)c2C1=O
12,290,O=C1c2ccc(O)c(O)c2C(=O)N1[C@@H]1CCc2ccccc21
6,> 333,C[C@@H](C1CCc2ccccc21)N1Cc2ccc(O)c(O)c2C1=O (stereo partly specified)
9,> 333,C[C@@H](C1CCCc2ccccc21)N1Cc2ccc(O)c(O)c2C1=O (stereo partly specified)
23,> 333,O=C1c2c(ccc(O)c2O)CN1C1Cc2ccccc2C1
